Test system: MS2 coat protein
Test: apparent Kd, MS2 coat protein; higher = weaker binding; RNA-MaP array; FMN 200 µM where present
Outline: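 The titrant was SNAP-549-labelled MS2 coat protein, run from 0.7 or 1.5 nM in doubling steps to 3 µM. It was applied to designs transcribed by stalled E. coli RNA polymerase on Illumina sequencing-chip clusters, without ligand first and then with constant ligand, in 100 mM Tris-HCl pH 7.5, 80 mM KCl, 4 mM MgCl2, BSA, DTT, yeast tRNA and Tween-20. The apparent Kd is the median of filtered per-cluster binding-curve fits, with green signal normalised to red-channel RNA signal and control-cluster median Fmax.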

[1] = designed as: OFF switch for flavin mononucleotide, no ligand
[2] = ligand present: flavin mononucleotide, designed as: OFF switch for flavin mononucleotide
[3] = designed as: ON switch for flavin mononucleotide, no ligand
[4] = ligand present: flavin mononucleotide, designed as: ON switch for flavin mononucleotide

UAUAUAUAGUAAGGAUAUGUAUUUAUGUUAUAAACAGAAGGUACUGACAUGAGGAUCACCCAUGUUUUAGUGUGGGCAUGUAGA
apparent Kd [1]: 87.9 nM
apparent Kd [2]: 122 nM

CGCUGUCACGCAGGAUAUGCAAUGGAUUACAUUGCAGAAGGGCGAUCACAUGAGGAUCACCCAUGUGUAGACAGUGAAGAAGAG
apparent Kd [3]: 738 nM
apparent Kd [4]: 45.8 nM

GUUCAAGUAAAGGAUAUGUAGAGCCGCGAGGCCGCAGAAGGUUGCACAUGAGGAUCACCCAUGUCGUCUCUGAU
apparent Kd [1]: 17.1 nM
apparent Kd [2]: 21.2 nM

GUAGCAUUGAGAGGAUAUCCAUACCGGAAACGGACAUGAGGAUCACCCAUGUGGCGAAAGCCGUGGGAGAAGGCUCUAUGCUAC
apparent Kd [3]: 8.39 nM
apparent Kd [4]: 4.32 nM

GCUACGUCAGGAUAUCUGAUGUCUAACUUCGGUUAGACAUCAGAGAAGGGACAUGAGGAUCACCCAUGUAGCAG
apparent Kd [1]: 114 nM
apparent Kd [2]: 112 nM

AUCAGCUUGACAGGAUAUACAUCACUGCGAAAGCAGUGUAUCUUAAUAACAUGAGGAUCACCCAUGUAGAAGGGUCGAGCUGAU
apparent Kd [1]: 18.4 nM
apparent Kd [2]: 32.6 nM

GUCAGCUCGUGAGGAUAUACAUCACUGCUUCGGCAGUGUAUUAAGAUAACAUGAGGAUCACCCAUGUAGAAGGCACGAGCUGAU
apparent Kd [1]: 17 nM
apparent Kd [2]: 28.5 nM

GCAGGCUUCGAGAAGGACAUGAGGAUCACCCAUGUGCGUGUGAAGCAGCCGUGAGGCUGCAUCAUGUAGGAUAUCGGAGUCUGG
apparent Kd [1]: 72.2 nM
apparent Kd [2]: 525 nM

GAAGUCUAUUGAGGAUAUCGUUAUCAAAGAUAAUGAGAAGGCAAACAAUCAUGAGGACAUGAGGAUCACCCAUGUUGUGACCAU
apparent Kd [3]: 26.6 nM
apparent Kd [4]: 13.6 nM

UAAUAAAGUGUGAGGAUAUGCUGGUCCUUAGAUCAGCAGAAGGCACAUGAGGAUCACCCAUGUAAUAUAUAAAU
apparent Kd [1]: 40 nM
apparent Kd [2]: 281 nM

CAGCGCUGUCGAGAGGAUAUGCGGUGAUGGACAUGAGGAUCACCCAUGUUAGCGACAGCAUUACGGUAGAAGGCUUCACAGCUGC
apparent Kd [3]: 51.5 nM
apparent Kd [4]: 202 nM

UAUAAGAACGAAGGAUAUGGUUACAUGAGGAUCACCCAUGUAUUAAUUUUGAUCUAUUUUUAUAACCAGAAGGUCGAGAGUAAA
apparent Kd [1]: 36.2 nM
apparent Kd [2]: 49.5 nM

AAUAACAAGCAGAAGGGUGAAACGAUAUAGUGCACAGGAUAUGCAAUAAUUCUAAACAUGAGGAUCACCCAUGUCUAGCAUAAA
apparent Kd [3]: 28.2 nM
apparent Kd [4]: 9.84 nM

UGGUCAUCAUCAGGAUAUUAACGUGGGCUACAUUAAGAAGGGAUAGUGGGAGAGGAUGUGAAACAUGAGGAUCACCCAUGUUGU
apparent Kd [3]: 13.3 nM
apparent Kd [4]: 10.6 nM

GUCCUUUCUGAGGAUAUUAUCCUUUCCGAUUGAUAAGAAGGCAGUACAUGAGGAUCACCCAUGUGGGUUGUCUG
apparent Kd [1]: 29.8 nM
apparent Kd [2]: 38.3 nM

UCCUUCUGUUGAGGAUAUGUAAGACAGCGGCUGCUAUUGCGGCCCGCUGAUACAGAAGGCAACAUGAGGAUCACCCAUGUUCAA
apparent Kd [1]: 22.9 nM
apparent Kd [2]: 163 nM

UAUCCACAUGAGGAUCACCCAUGUGAGGAUAUGAUACUAUGUACUUCGGUACAUAGUAUCAGAAGGCACAGGUC
apparent Kd [1]: 21.3 nM
apparent Kd [2]: 36.3 nM

GGAGAUACAUGAGGAUCACCCAUGUAGGAUAUCGGGCCUAUAUAUGGCGAAAGCCAUAUAUAGGCCGAGAAGGGCGUACACACC
apparent Kd [1]: 8.07 nM
apparent Kd [2]: 7.52 nM

AGCGGCGCAGACCACCGCAAAACCAGAAGGACAUGAGGAUCACCCAUGUAACAAAACAGGGCGGUGUAGGAUAUGGCAGACCCA
apparent Kd [1]: 8.87 nM
apparent Kd [2]: 7.71 nM

GAGAAGUCAGGAUAUGCUGCUCGUCACUUGCGUGAUGAGUAGCAGAAGGGACAUGAGGAUCACCCAUGUAAAGU
apparent Kd [1]: 51.7 nM
apparent Kd [2]: 74.8 nM
